# Results reported in ChEMBL document CHEMBL1240350, “In vitro activity of CEM-101 against Streptococcus pneumoniae and Streptococcus pyogenes with defined macrolide resistance mechanisms” (Antimicrob Agents Chemother, 2010).
# What was measured:
# Streptococcus pneumoniae [1] = assay: Antibacterial activity against macrolide-susceptible Streptococcus pneumoniae after overnight incubation by agar dilution method; type: functional
# Method in brief: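 Agar dilution MICs on Mueller-Hinton agar with 5% sheep blood. Inoculum 10^4 CFU/spot, incubated overnight at 35°C in ambient air. Clinical S. pneumoniae or group A streptococcal isolates; resistance genotypes (erm(B), erm(A), mef(A)/mef(E)) were assigned by PCR. S. pneumoniae ATCC 49619 served as QC strain in each run. Range, MIC50 and MIC90 reported per phenotype group.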
# Streptococcus pneumoniae [2] = assay: Antibacterial activity against macrolide-resistant Streptococcus pneumoniae 3009 harboring mutation in 23S rRNA after 50 passages following overnight incubation by agar dilution method; type: functional
# Streptococcus pneumoniae [3] = assay: Antibacterial activity against macrolide-resistant Streptococcus pneumoniae 1635 harboring erm(A) gene after 14 passages following overnight incubation by agar dilution method; type: functional
# Streptococcus pneumoniae [4] = assay: Antibacterial activity against macrolide-susceptible Streptococcus pneumoniae 7127 harboring S20N mutation in L4 ribosomal protein and A105V mutation in L22 ribosomal protein after 16 passages and 10 compound-free subculturing by retest method; type: functional
# Streptococcus pneumoniae [5] = assay: Antibacterial activity against macrolide-susceptible Streptococcus pneumoniae 7127 harboring S20N mutation in L4 ribosomal protein and A105V mutation in L22 ribosomal protein after overnight incubation by agar dilution method; type: functional
# Streptococcus pneumoniae [6] = assay: Antibacterial activity against macrolide-susceptible Streptococcus pneumoniae 1077 after 49 passages and 10 compound-free subculturing by retest method; type: functional
# Streptococcus pneumoniae [7] = assay: Antibacterial activity against macrolide-resistant Streptococcus pneumoniae 2686 harboring mutation in L4 ribosomal protein after 50 passages following overnight incubation by agar dilution method; type: functional
# Streptococcus pyogenes [8] = assay: Antibacterial activity against macrolide-resistant Streptococcus pyogenes 237 harboring mutation in L4 ribosomal protein after 43 passages following overnight incubation by agar dilution method
# Streptococcus pneumoniae [9] = assay: Antibacterial activity against Streptococcus pneumoniae harboring erm(B) gene after overnight incubation by agar dilution method; type: functional
# Method in brief: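 Clinical isolates collected 1998–2008, with macrolide-resistance genes confirmed by PCR. MICs by agar dilution on Mueller-Hinton agar with 5% sheep blood. Inoculum 10^4 CFU/spot, incubated overnight at 35°C in ambient air. S. pneumoniae ATCC 49619 was the quality-control strain in every run.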
# Streptococcus pneumoniae [10] = assay: Antibacterial activity against macrolide-resistant Streptococcus pneumoniae 3665 harboring mef(A) gene after 50 passages following overnight incubation by agar dilution method; type: functional
# Streptococcus pneumoniae [11] = assay: Antibacterial activity against macrolide-resistant Streptococcus pneumoniae 3009 harboring mutation in 23S rRNA after 20 passages and 10 compound-free subculturing by retest method; type: functional
# Streptococcus pyogenes [12] = assay: Antibacterial activity against macrolide-resistant Streptococcus pyogenes 237 harboring mutation in L4 ribosomal protein after 43 passages and 10 compound-free subculturing by retest method
# Streptococcus pneumoniae [13] = assay: Antibacterial activity against penicillin-susceptible Streptococcus pneumoniae after overnight incubation by agar dilution method; type: functional
# Method in brief: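 Agar dilution on Mueller-Hinton agar supplemented with 5% sheep blood. Inoculum 10^4 CFU/spot, incubated overnight at 35°C in ambient air. Test strains were clinical pneumococcal isolates. S. pneumoniae ATCC 49619 was included as the quality control strain in each run. MIC range, MIC50 and MIC90 were reported for each susceptibility category.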
# Streptococcus pneumoniae [14] = assay: Antibacterial activity against macrolide-resistant Streptococcus pneumoniae 1076 harboring erm(B) and mef(A) gene after 18 passages and 10 compound-free subculturing by retest method; type: functional
# Method in brief: (§1)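 Multistep selection by daily serial passage in subinhibitory drug concentrations. Medium was cation-adjusted Mueller-Hinton broth plus 5% lysed horse blood. Each day the next inoculum came from the tube 1–2 dilutions below the MIC whose turbidity matched the growth control, for up to 50 days. Clone MICs by CLSI macrodilution; identity to the parent confirmed by SmaI PFGE.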
# Streptococcus pneumoniae [15] = assay: Antibacterial activity against macrolide-resistant Streptococcus pneumoniae 2686 harboring mutation in L4 ribosomal protein after 22 passages following overnight incubation by agar dilution method; type: functional
# Streptococcus pneumoniae [16] = assay: Antibacterial activity against macrolide-resistant Streptococcus pneumoniae 3665 harboring mef(A) gene after 14 passages following overnight incubation by agar dilution method; type: functional
# [17] = Tmax in human at 400 to 500 mg; details: in vivo
# Streptococcus pneumoniae [18] = assay: Antibacterial activity against macrolide-resistant Streptococcus pneumoniae 24 harboring erm(B) gene after 14 passages following overnight incubation by agar dilution method; type: functional
# Streptococcus pneumoniae [19] = assay: Antibacterial activity against macrolide-resistant Streptococcus pneumoniae 1635 harboring erm(A) gene after 14 passages and 10 compound-free subculturing by retest method; type: functional; method in brief: as §1
# Streptococcus pneumoniae [20] = assay: Antibacterial activity against macrolide-susceptible Streptococcus pneumoniae 1077 after 43 passages following overnight incubation by agar dilution method; type: functional
# Streptococcus pyogenes [21] = assay: Antibacterial activity against macrolide-resistant Streptococcus pyogenes 237 harboring mutation in L4 ribosomal protein after 20 passages following overnight incubation by agar dilution method
# Streptococcus pneumoniae [22] = assay: Antibacterial activity against macrolide-susceptible Streptococcus pneumoniae 1077 after 15 passages following overnight incubation by […]; type: functional
# Method in brief: (§2)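 S. pneumoniae parental strains were passaged daily in subinhibitory drug concentrations in cation-adjusted Mueller-Hinton broth with 5% lysed horse blood. Each passage was seeded from the tube 1 to 2 dilutions below the MIC whose turbidity matched the growth control. MICs of resistant clones were measured by CLSI macrodilution. Parent and clone identity was confirmed by PFGE of SmaI-digested DNA.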
# Streptococcus pneumoniae [23] = assay: Antibacterial activity against macrolide-resistant Streptococcus pneumoniae 1635 harboring erm(A) gene after 50 passages following overnight incubation by […]; type: functional; method in brief: as §2
# [24] = Streptococcus pneumoniae, 1635, read-out: MIC
SMILES,MIC50 (Streptococcus pneumoniae [1]),MIC90 (Streptococcus pneumoniae [1]),MIC (Streptococcus pneumoniae [2]),MIC (Streptococcus pneumoniae [4]),MIC (Streptococcus pneumoniae [5]),MIC (Streptococcus pneumoniae [6]),MIC50 (Streptococcus pneumoniae [9]),MIC (Streptococcus pneumoniae [11]),MIC (Streptococcus pyogenes [12]),MIC50 (Streptococcus pneumoniae [13]),MIC90 (Streptococcus pneumoniae [13]),MIC (Streptococcus pneumoniae [14]),MIC (Streptococcus pneumoniae [16]),MIC (Streptococcus pneumoniae [18]),MIC (Streptococcus pneumoniae [19]),MIC (Streptococcus pneumoniae [19]; [24]),MIC90 (Streptococcus pneumoniae [9]),also measured
CCC[C@@H]1C[C@@H](C(=O)N[C@@H]([C@H]2O[C@H](SC)[C@H](O)[C@@H](O)[C@H]2O)[C@H](C)Cl)N(C)C1 [CLINDAMYCIN],0.03 µg/mL,0.06 µg/mL,2 µg/mL,0.03 µg/mL,0.03 µg/mL,8 µg/mL,> 64 µg/mL,1 µg/mL,1 µg/mL,0.06 µg/mL,> 64 µg/mL,> 64 µg/mL,,,,,,MIC (Streptococcus pneumoniae [3]): > 64 µg/mL; MIC (Streptococcus pneumoniae [7]): 0.125 µg/mL; MIC (Streptococcus pyogenes [8]): 0.5 µg/mL; MIC (Streptococcus pneumoniae [10]): 0.03 µg/mL
CC[C@H]1OC(=O)[C@@](C)(F)C(=O)[C@H](C)[C@@H](O[C@@H]2O[C@H](C)C[C@H](N(C)C)[C@H]2O)[C@](C)(OC)C[C@@H](C)C(=O)[C@H](C)[C@H]2N(CCCCn3cc(-c4cccc(N)c4)nn3)C(=O)O[C@]12C [SOLITHROMYCIN],0.008 µg/mL,0.015 µg/mL,,0.06 µg/mL,0.008 µg/mL,0.06 µg/mL,0.03 µg/mL,0.25 µg/mL,0.03 µg/mL,0.03 µg/mL,0.125 µg/mL,32 µg/mL,0.5 µg/mL,0.06 µg/mL,0.004 µg/mL,0.004 µg/mL,0.5 µg/mL,MIC (Streptococcus pneumoniae [15]): 0.5 µg/mL; Tmax [17]: 4 h; MIC (Streptococcus pneumoniae [20]): 0.06 µg/mL; MIC (Streptococcus pyogenes [21]): 0.25 µg/mL
CC[C@H]1OC(=O)[C@H](C)C(=O)[C@H](C)[C@@H](O[C@@H]2O[C@H](C)C[C@H](N(C)C)[C@H]2O)[C@](C)(OC)C[C@@H](C)C(=O)[C@H](C)[C@H]2N(CCCCn3cnc(-c4cccnc4)c3)C(=O)O[C@]12C [TELITHROMYCIN],0.03 µg/mL,0.03 µg/mL,0.03 µg/mL,0.06 µg/mL,0.008 µg/mL,0.06 µg/mL,0.06 µg/mL,0.06 µg/mL,0.06 µg/mL,0.06 µg/mL,0.25 µg/mL,32 µg/mL,2 µg/mL,32 µg/mL,0.008 µg/mL,0.004 µg/mL,1 µg/mL,MIC (Streptococcus pneumoniae [22]): 0.25 µg/mL; MIC (Streptococcus pneumoniae [23]): 0.008 µg/mL
